Data set [1] can be described thus: Half life in Swiss Webster mouse at 1 mg/kg, iv by HPLC-MS/MS analysis. It counts as ADME, organism-based. Also on record: dose 1 mg/kg, route intravenous. Particulars: in vivo. An outline of the steps:
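Male Swiss Webster mice, n = 3 per time point. For i.v., the compound was dissolved in sterile water, diluted 1:1 with 2× saline, and given as a tail-vein bolus over ~10–20 s. For p.o., it was given by gavage in sterile water. Dose volume was 5 ml/kg. Parameters came from noncompartmental analysis.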

A short description of data set [2]: Tmax in Swiss Webster mouse at 131 mg/kg, po by HPLC-MS/MS analysis. It counts as ADME, organism-based. Also on record: dose 131 mg/kg, route oral. Particulars: in vivo. An outline of the steps: (§1)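 Male Swiss Webster mice (n = 3 per time point), single dose by oral gavage (sterile water solution) or tail-vein bolus i.v. (water diluted 1:1 with 2× saline, over ~10–20 s); dose volume 5 ml/kg. Terminal blood sampled from 5 min to 72 h postdose; plasma quantified by HPLC-MS/MS (positive-ion SRM). Noncompartmental analysis gave Cmax, Tmax, AUC0-∞, CL, Vss; bioavailability from p.o. versus i.v. exposure.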

The test system of data set [3] is Mus musculus. The data set is described as follows: Renal toxicity in BALB/c mouse assessed as blood urea nitrogen level in serum at 100 mg/kg/day, po administered for five days (Rvb= 29 mg/dl). It counts as organism-based. Also on record: route oral. Conditions: in vivo. An outline of the steps:
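Female BALB/c mice (n = 5 per dose), dosed once daily for 5 consecutive days p.o. (20 ml/kg) or i.v. (10 ml/kg) with compound in sterile water, prepared fresh daily under yellow light. Vehicle controls n = 5 per route. Clinical observations, body weights, serum chemistry and hematology on day 6 before necropsy; histopathology of formalin-fixed tissues. Chemistry analysed by one-way ANOVA with Dunnett's posttest.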

Data set [4] is described as follows: Half life in Swiss Webster mouse at 16.5 mg/kg, po by HPLC-MS/MS analysis. It counts as ADME, organism-based. Also on record: dose 16.5 mg/kg, route oral. Particulars: in vivo. An outline of the steps:
(§2)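 Male Swiss Webster mice, n = 3 per time point. For i.v., the compound was dissolved in sterile water, diluted 1:1 with 2× saline, and given as a tail-vein bolus over ~10–20 s. For p.o., it was given by gavage in sterile water. Dose volume was 5 ml/kg. Terminal plasma was taken from 5 min to 72 h and measured by HPLC-MS/MS (calibration 2.5–10,000 nM). Parameters came from noncompartmental analysis.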

Data set [5] has as its system Mus musculus. The data set is described as follows: Toxicity in BALB/c mouse at 150 mg/kg/day, po administered for five days measured on day 5. It counts as organism-based. Also on record: route oral. Conditions: in vivo. In outline:
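Five-day repeat-dose study in female BALB/c mice (n = 5 per dose level): oral dosing once daily for five consecutive days in sterile water prepared fresh daily under yellow light, 20 ml/kg. Vehicle controls received sterile water only. Clinical observations and body weights were recorded, with blood for hematology and serum chemistry taken on day 6 before necropsy. A veterinary pathologist examined formalin-fixed tissues.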

Data set [6] in a line: Half life in Swiss Webster mouse at 131 mg/kg, po by HPLC-MS/MS analysis. In kind it is ADME, organism-based. Also on record: dose 131 mg/kg, route oral. Conditions: in vivo. In outline:
as §2

The test system of data set [7] is Mus musculus. The data set is described as follows: Toxicity in BALB/c mouse at 25 mg/kg/day, po administered for five days. It counts as organism-based. Also on record: route oral. Conditions: in vivo.
Data set [8] deals with Mus musculus. The data set is described as follows: Toxicity in BALB/c mouse assessed as hypoactivity at 100 mg/kg/day, ip after second dose. It counts as organism-based. Also on record: route intraperitoneal. Particulars: in vivo.
A short description of data set [9]: Oral bioavailability in Swiss Webster mouse at 66 mg/kg by HPLC-MS/MS analysis. In kind it is ADME, organism-based. Conditions: in vivo. In outline:
as §1

Data set [10] can be described thus: Oral bioavailability in Swiss Webster mouse at 16.5 mg/kg by HPLC-MS/MS analysis. In kind it is ADME, organism-based. Particulars: in vivo. An outline of the steps:
as §1

The test system of data set [11] is Leishmania donovani. The data set is described as follows: Antileishmanial activity against Leishmania donovani WR378 infected in golden Syrian hamster assessed as reduction in spleen parasitemia at 50 mg/kg/day, po administered for five days. In kind it is functional. Particulars: 120 h. In outline:
(§3)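 11-day golden hamster VL model adapted from an 8-day method, using L. donovani WR378 metacyclic promastigotes. Dosing was oral, once daily for 5 days. Animals were euthanized on day 11 post-infection. Liver, spleen and femoral bone marrow (flushed with Schneider's medium) were harvested.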

Data set [12] in a line: Induction of mutagenicity in Salmonella serovar Typhimurium TA 100 assessed as number of revertant colonies at 500 ug by Ames assay. In kind it is toxicity, Salmonella enterica subsp. enterica serovar Typhimurium. Particulars: in vivo. An outline of the steps:
(§4)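 Ames plate incorporation with S. Typhimurium TA98 and TA100, with or without Aroclor 1254-induced rat liver S9 (10% vol/vol). Compound was dissolved in sterile water and serially diluted to 1–500 μg/plate. Positive controls were 2-nitrofluorene and sodium azide without S9, and 2-aminoanthracene with S9; sterile water and DMSO served as vehicles. Revertant colonies and background lawn were scored. A mutagen was defined as a mean revertant count at least 2-fold over solvent control. Single experiment.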

Data set [13] is described as follows: Half life in Swiss Webster mouse at 5 mg/kg, iv by HPLC-MS/MS analysis. It counts as ADME, organism-based. Also on record: dose 5 mg/kg, route intravenous. Conditions: in vivo. In outline:
as §2

A short description of data set [14]: Induction of mutagenicity in Salmonella serovar Typhimurium TA 98 assessed as number of revertant colonies at 1 ug by Ames assay in presence of Aroclor 1254-induced rat liver S9 metabolic activation system. In kind it is toxicity, subcellular, Salmonella enterica subsp. enterica serovar Typhimurium. An outline of the steps:
as §4

The nature of data set [15]: Cmax in Swiss Webster mouse at 5 mg/kg, iv by HPLC-MS/MS analysis. In kind it is ADME, organism-based. Also on record: dose 5 mg/kg, route intravenous. Conditions: in vivo. In outline:
as §2

In data set [16] the test system is Leishmania donovani. The data set is described as follows: Antileishmanial activity against Leishmania donovani WR378 infected in golden Syrian hamster assessed as reduction in liver parasitemia at 50 mg/kg/day, po administered for five days. Particulars: 120 h. It counts as functional. An outline of the steps:
as §3

Data set [17] relates to Mus musculus. The data set is described as follows: Toxicity in BALB/c mouse assessed as occurrence of tremor at 50 mg/kg, iv. It counts as organism-based. Particulars: in vivo. Also on record: dose 50 mg/kg, route intravenous. In outline: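 Single-dose escalation: female BALB/c mice (n = 1 per dose level) given one i.v. dose in sterile water (10 ml/kg), 5–50 mg/kg, observed for 2 days.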

In data set [18] the test system is Leishmania donovani. The data set is described as follows: Antileishmanial activity against Leishmania donovani promastigotes in BALB/c mouse assessed as inhibition of liver parasitemia at 100 mg/kg/day, po administered for five days. In kind it is functional. Also on record: scale not given: the % may be the effect or the level left. An outline of the steps: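 Murine VL model in L. donovani-infected mice. Compounds were dissolved in water and given i.p. or p.o. once daily for 5 days (4 days for one i.p. regimen). Liver parasitemia was compared with untreated controls by unpaired Student's t test, P ≤ 0.05.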

Data set [19] in a line: Drug level in Swiss Webster mouse spleen at 70 mg/kg, po after 2 hrs by HPLC/UV analysis. Particulars: read-out: Drug uptake.
In data set [20] the test system is Leishmania donovani. The data set is described as follows: Antileishmanial activity against Leishmania donovani WR378 infected in golden Syrian hamster assessed as reduction in bone marrow parasitemia at 30 mg/kg/day, po administered for five days. In kind it is functional. Particulars: 120 h. In outline:
as §3

Data set [21] relates to Mus musculus. The data set is described as follows: Volume of distribution in Swiss Webster mouse at 70 mg/kg, po by HPLC-MS/MS analysis. Also on record: dose 70 mg/kg, route oral. Conditions: in vivo. It counts as ADME, organism-based. In outline:
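Male Swiss Webster mice (n = 3 per time point) got a single oral gavage dose in sterile water, 5 ml/kg. The 5 mM formulation was a clear solution; the 20 and 40 mM formulations were gelatinous. Terminal blood was collected from 5 min to 72 h postdose, and plasma was analysed by HPLC-MS/MS. Volume of distribution came from noncompartmental analysis.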

Data set [22] deals with Mus musculus. The data set is described as follows: Hepatotoxicity in BALB/c mouse assessed as AST level in serum at 100 mg/kg/day, po administered for five days (Rvb= 70 U/L). It counts as toxicity, organism-based. Also on record: route oral. Conditions: in vivo.
The nature of data set [23]: Induction of mutagenicity in Salmonella serovar Typhimurium TA 100 assessed as number of revertant colonies at 1 ug by Ames assay in presence of Aroclor 1254-induced rat liver S9 metabolic activation system. In kind it is toxicity, subcellular, Salmonella enterica subsp. enterica serovar Typhimurium. In outline: as §4
For orientation: The Ames test detects mutagens through reverse mutation in bacteria.

Data set [24] in a line: Cmax in Swiss Webster mouse at 70 mg/kg, po by HPLC-MS/MS analysis. Conditions: in vivo. Also on record: dose 70 mg/kg, route oral. It counts as ADME, organism-based. An outline of the steps:
as §2

Usually half-life stands for the time needed for the level to fall by half in the phase considered. As usually defined, the Tmax is the time from dosing to the highest level. As usually defined, the bioavailability is dose-corrected exposure relative to a reference, in per cent. As a reminder, the inhibition in vivo is how much of the control response was suppressed. What is called Cmax is the peak of the concentration-time curve.

With `CCOc1cc(NC(=N)c2ccccn2)ccc1-c1ccc(-c2ccc(NC(=N)c3ccccn3)cc2OCC)o1`, the half-life in [1] is 17 h; in data set [4] it was 24 h; in data set [6], 32 h. For the same molecule, in data set [2], the Tmax was 2 h. Besides, the Activity in the data set with Mus musculus [3] is 52 mg/dL; in the data set on Mus musculus [5], “Toxic”; with Mus musculus [7], “Non-toxic”; in the data set on Mus musculus [8] it was “Toxic”. Moreover, the bioavailability was 9.3% in data set [9] and 3.3% in data set [10].
With `CC(C)Oc1cc(NC(=N)c2ccccn2)ccc1-c1ccc(-c2ccc(NC(=N)c3ccccn3)cc2OC(C)C)o1`, the inhibition in vivo at 50 mg/kg/day in the data set with Leishmania donovani [11] was determined as 74%; in the data set on Leishmania donovani [16] it was 76%. For the same molecule, the Activity entry in [12] is given as “Toxic”; in data set [14], 43; with Mus musculus [17], “Toxic”; in the data set with Leishmania donovani [18], 71%; in the data set on Mus musculus [22], 68 U/L; in data set [23], 159. Also, the half-life in data set [13] is 24 h. The results for the Cmax in [15] and in data set [24] were 10.4 µM and 1.76 µM, respectively. Further, in data set [19], the concentration at 2 h came out at 43.1 µM. In addition, in the data set with Leishmania donovani [20], the inhibition in vivo at 30 mg/kg/day is 24%. The molecule further registered a Vd in the data set on Mus musculus [21] of 54 L/kg.

(Values after ChEMBL document CHEMBL1275590, “Novel arylimidamides for treatment of visceral leishmaniasis” (Antimicrob Agents Chemother, 2010).)
